These results are taken from article PMC6300982 (Chemosphere, 2015).

Common to all, as to type: biochemical
Assay [1] addresses T1, UGT1A3 (Homo sapiens, UniProt P35503).
T1 sequence (P35503 29-534): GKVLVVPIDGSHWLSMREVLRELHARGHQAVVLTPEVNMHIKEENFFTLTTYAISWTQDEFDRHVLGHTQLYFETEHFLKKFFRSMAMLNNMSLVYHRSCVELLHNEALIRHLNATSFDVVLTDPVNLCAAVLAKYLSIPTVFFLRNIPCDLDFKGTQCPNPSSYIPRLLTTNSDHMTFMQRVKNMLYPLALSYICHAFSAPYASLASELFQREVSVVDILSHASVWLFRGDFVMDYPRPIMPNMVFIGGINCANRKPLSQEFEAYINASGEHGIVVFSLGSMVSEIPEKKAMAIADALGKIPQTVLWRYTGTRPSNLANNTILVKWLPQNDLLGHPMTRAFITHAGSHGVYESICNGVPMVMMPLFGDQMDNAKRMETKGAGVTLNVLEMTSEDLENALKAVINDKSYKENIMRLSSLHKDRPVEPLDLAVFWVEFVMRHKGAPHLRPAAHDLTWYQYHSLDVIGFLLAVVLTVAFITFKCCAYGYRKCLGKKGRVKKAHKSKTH
Put plainly: dose-dependent inhibition of 4-MU glucuronidation, HPLC-UV. The settings on record: read-out: % inhibition at 100 μM.

For another assay, the target named is T2, UGT1A9 (Homo sapiens, UniProt O60656).
T2 sequence (O60656 26-530): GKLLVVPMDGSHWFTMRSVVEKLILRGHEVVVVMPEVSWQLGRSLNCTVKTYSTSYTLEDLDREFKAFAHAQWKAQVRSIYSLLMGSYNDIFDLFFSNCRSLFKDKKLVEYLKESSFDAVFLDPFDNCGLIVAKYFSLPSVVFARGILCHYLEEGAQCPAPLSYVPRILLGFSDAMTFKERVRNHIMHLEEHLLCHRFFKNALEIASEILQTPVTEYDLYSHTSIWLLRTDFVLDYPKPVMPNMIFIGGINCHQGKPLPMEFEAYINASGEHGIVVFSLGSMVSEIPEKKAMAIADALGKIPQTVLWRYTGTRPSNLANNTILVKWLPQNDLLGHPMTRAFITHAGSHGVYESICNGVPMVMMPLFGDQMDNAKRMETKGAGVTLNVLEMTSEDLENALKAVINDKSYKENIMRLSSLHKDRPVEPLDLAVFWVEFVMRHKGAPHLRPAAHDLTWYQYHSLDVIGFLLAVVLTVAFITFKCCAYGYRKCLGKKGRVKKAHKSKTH
Put plainly: single-concentration. The settings on record: read-out: % inhibition at 100 μM.

The target of the next assay is T3, UGT2B7 (Homo sapiens, UniProt P16662).
T3 sequence (P16662 24-529): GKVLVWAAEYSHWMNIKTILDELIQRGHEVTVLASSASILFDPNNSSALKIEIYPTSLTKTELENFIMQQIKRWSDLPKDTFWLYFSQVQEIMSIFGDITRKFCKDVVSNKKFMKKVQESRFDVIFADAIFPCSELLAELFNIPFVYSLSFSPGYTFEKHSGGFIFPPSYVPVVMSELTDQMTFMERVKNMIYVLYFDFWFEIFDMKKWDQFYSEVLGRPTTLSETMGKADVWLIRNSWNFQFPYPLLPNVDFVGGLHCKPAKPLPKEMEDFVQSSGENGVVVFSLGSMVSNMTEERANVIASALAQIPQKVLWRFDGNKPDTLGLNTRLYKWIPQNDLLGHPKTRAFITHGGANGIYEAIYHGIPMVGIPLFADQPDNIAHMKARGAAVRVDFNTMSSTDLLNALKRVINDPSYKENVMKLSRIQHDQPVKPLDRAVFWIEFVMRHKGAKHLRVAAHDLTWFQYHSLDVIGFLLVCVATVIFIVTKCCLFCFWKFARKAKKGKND
Put plainly: single-concentration. Conditions: read-out: % inhibition at 100 μM.

Assay [2] concerns the target T1, UGT1A3. The assay is described as follows: inhibition kinetics of 4-MU glucuronidation by recombinant enzyme. In a few lines:
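Insect-cell-expressed human UGT1A3 glucuronidating 4-MU across several substrate and test compound concentrations. Buffer: 5 mM UDPGA, 5 mM MgCl2, 50 mM Tris-HCl pH 7.4. 5 min preincubation, started with UDPGA, 37 °C. 4-MUG quantified by HPLC-UV at 316 nm against internal standard. Dixon and Lineweaver–Burk plots gave inhibition type; Ki from secondary plot of Lineweaver–Burk slopes versus inhibitor concentration.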

The next assay concerns the target T4, UGT1A6 (Homo sapiens, UniProt P19224).
T4 sequence (P19224 27-532): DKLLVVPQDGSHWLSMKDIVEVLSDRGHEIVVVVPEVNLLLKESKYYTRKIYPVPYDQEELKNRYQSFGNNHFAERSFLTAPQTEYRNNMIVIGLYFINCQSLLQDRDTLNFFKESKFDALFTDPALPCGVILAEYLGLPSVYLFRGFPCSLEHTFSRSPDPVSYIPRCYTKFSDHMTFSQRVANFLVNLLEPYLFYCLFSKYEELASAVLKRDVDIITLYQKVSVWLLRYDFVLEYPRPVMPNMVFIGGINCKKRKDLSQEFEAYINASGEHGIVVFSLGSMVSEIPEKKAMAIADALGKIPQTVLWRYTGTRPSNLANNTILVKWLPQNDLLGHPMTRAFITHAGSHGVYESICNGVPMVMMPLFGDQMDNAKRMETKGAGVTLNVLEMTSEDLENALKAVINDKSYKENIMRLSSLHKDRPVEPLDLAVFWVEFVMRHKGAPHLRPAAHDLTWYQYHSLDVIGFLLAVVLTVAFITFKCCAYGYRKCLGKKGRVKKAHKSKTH
The assay is described as follows: single-concentration. The settings on record: read-out: % inhibition at 100 μM.

Assay [3] deals with T1, UGT1A3. The assay is described as follows: glucuronidation of 4-MU by recombinant enzyme, HPLC-UV.

SMILES strings stand for the structures.

Consider `CCCCCCCCOC(=O)c1ccccc1C(=O)OCCCCCCCC` [DNOP, di-n-octyl ortho-phthalate], for which the inhibition at 100 µM on UGT1A3 [1] is 41.8%; at UGT1A9, 45.6%; on UGT2B7 it was 48.8%.
With `O=C(Oc1ccccc1)c1ccccc1C(=O)Oc1ccccc1` [DPhP, diphenyl phthalate], the inhibition constant (Ki) on UGT1A3 [2] is 890 nM. Moreover, the figures for the inhibition at 100 µM on UGT1A6 and on UGT1A9 were 49.1% and 76.4%, respectively.
On to `Cc1cc(=O)oc2cc(O)ccc12` [4-MU, 4-Methylμmbelliferone], for which the “glucuronidation of 4-MU by recombinant enzyme, HPLC-UV” value at UGT1A3 [3] was “Determination of inhibition kinetics of DPhP towards UGT1A3-catalyzed glucuronidation of 4-MU”.
